# Source: ChEMBL document CHEMBL1667761, “3-benzylamino-β-carboline derivatives induce apoptosis through G2/M arrest in human carcinoma cells HeLa S-3” (Eur J Med Chem, 2011)
# Active and inactive are the calls of the source. The calls are words filed in the database; no cut-off is given here.
# Assays:
# [1] = Antitumor activity against human HeLaS3 cells after 24 to 72 hrs by MTT assay; type: functional, cell-based, HeLa S3
# Outline: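 HeLa S-3 cells (MEM, 10% FBS, HEPES, NEAA, 2 mM L-glutamine, 5% CO2, 37 °C) seeded at 2 × 10⁴ cells/ml and cultured 3 h before exposure for 24–72 h at 37 °C. MTT (2 mg/ml) added for 4 h at 37 °C, formazan dissolved in DMSO, A540 read. Viability is expressed as % of control. IC50 is the concentration giving 50% growth inhibition, mean ± S.D. of four independent experiments run in triplicate.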
# [2] = Cell cycle arrest in human HeLaS3 cells assessed as accumulation at sub-G1 phase at 5 uM after 24 hrs by flow cytometry; type: functional, cell-based; settings: HeLa S3
# Outline: (§1)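 HeLa S-3 cells exposed for 6, 12 or 24 h. Cells washed twice in ice-cold PBS, fixed in ice-cold 70% ethanol, and resuspended with 0.1 mg/ml RNase. Stained with […] PI and analysed by flow cytometry. Phase distribution (sub-G1, G1, S, G2/M) is reported as percentage of cells. Controls were untreated.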
# [3] = Cell cycle arrest in human HeLaS3 cells assessed as accumulation at G1 phase at 5 uM after 6 hrs by flow cytometry; type: functional, cell-based; settings: HeLa S3; outline: as §1
# [4] = Cell cycle arrest in human HeLaS3 cells assessed as accumulation at G1 phase at 5 uM after 24 hrs by flow cytometry; type: functional, cell-based; settings: HeLa S3; outline: as §1
# [5] = Cell cycle arrest in human HeLaS3 cells assessed as accumulation at G1 phase at 5 uM after 12 hrs by flow cytometry; type: functional, cell-based; settings: HeLa S3; outline: as §1
# [6] = Cell cycle arrest in human HeLaS3 cells assessed as accumulation at S phase at 5 uM after 24 hrs by flow cytometry; type: functional, cell-based; settings: HeLa S3; outline: as §1
# [7] = Cell cycle arrest in human HeLaS3 cells assessed as accumulation at G2/M phase at 1 uM after 12 hrs by flow cytometry; type: functional, cell-based; settings: HeLa S3; outline: as §1
# [8] = tested on: HeLa S3; test: Induction of apoptosis in human HeLaS3 cells assessed as cleaved caspase-3 at 5 times IC50 by Western blot method; type: functional, cell-based
# Outline: (§2)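 HeLa S-3 cells treated for 24 h at 5-fold the IC50, alongside non-treated controls. Cells lysed in RIPA buffer (pH 8.0) with protease inhibitors and the whole-cell extract separated by SDS-PAGE, then transferred to PVDF. Blots blocked in 5% skim milk/TTBS and probed with anti-cdc2, cdk2 or cleaved caspase-3 antibodies (1:1000). β-actin (1:5000) served as loading control. Detection by HRP secondary antibody and ECL.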
# [9] = Cell cycle arrest in human HeLaS3 cells assessed as accumulation at S phase at 1 uM after 24 hrs by flow cytometry; type: functional, cell-based; settings: HeLa S3; outline: as §1
# [10] = Cell cycle arrest in human HeLaS3 cells assessed as effect on cdk2 protein level at 5 times IC50 by Western blot method; type: functional, cell-based; settings: HeLa S3; outline: as §2
# [11] = Cell cycle arrest in human HeLaS3 cells assessed as accumulation at S phase at 5 uM after 6 hrs by flow cytometry; type: functional, cell-based; settings: HeLa S3; outline: as §1
# [12] = Cell cycle arrest in human HeLaS3 cells assessed as accumulation at G1 phase at 1 uM after 6 hrs by flow cytometry; type: functional, cell-based; settings: HeLa S3; outline: as §1
# [13] = Cell cycle arrest in human HeLaS3 cells assessed as accumulation at sub-G1 phase at 1 uM after 24 hrs by flow cytometry; type: functional, cell-based; settings: HeLa S3; outline: as §1
# [14] = Cell cycle arrest in human HeLaS3 cells assessed as increase in cdc2 protein level at 5 times IC50 by Western blot method; type: functional, cell-based; settings: HeLa S3; outline: as §2
# [15] = Cell cycle arrest in human HeLaS3 cells assessed as accumulation at sub-G1 phase at 1 uM after 12 hrs by flow cytometry; type: functional, cell-based; settings: HeLa S3; outline: as §1
# [16] = Cell cycle arrest in human HeLaS3 cells assessed as accumulation at sub-G1 phase at 5 uM after 6 hrs by flow cytometry; type: functional, cell-based; settings: HeLa S3; outline: as §1
# [17] = Cell cycle arrest in human HeLaS3 cells assessed as accumulation at G2/M phase at 5 uM after 24 hrs by flow cytometry; type: functional, cell-based; settings: HeLa S3; outline: as §1
# [18] = tested on: HeLa S3; test: Induction of apoptosis in human HeLaS3 cells assessed as appearance of fragmented nuclei at 5 times IC50 after 48 hrs by Hoechst staining; type: functional, cell-based
# Outline: (§3)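 Stained with Hoechst 33342 (1 µg/ml) for 40 min at 37 °C. Nuclei were examined by confocal laser microscopy, and apoptosis was scored from chromatin condensation and fragmented nuclei.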
# [19] = Cell cycle arrest in human HeLaS3 cells assessed as accumulation at sub-G1 phase at 5 uM after 12 hrs by flow cytometry; type: functional, cell-based; settings: HeLa S3; outline: as §1
# [20] = Cell cycle arrest in human HeLaS3 cells assessed as accumulation at G1 phase at 1 uM after 12 hrs by flow cytometry; type: functional, cell-based; settings: HeLa S3; outline: as §1
# [21] = Cell cycle arrest in human HeLaS3 cells assessed as accumulation at G2/M phase at 5 uM after 12 hrs by flow cytometry; type: functional, cell-based; settings: HeLa S3; outline: as §1
# [22] = Cell cycle arrest in human HeLaS3 cells assessed as accumulation at G2/M phase at 1 uM after 6 hrs by flow cytometry; type: functional, cell-based; settings: HeLa S3; outline: as §1
# [23] = Cell cycle arrest in human HeLaS3 cells assessed as accumulation at S phase at 5 uM after 12 hrs by flow cytometry; type: functional, cell-based; settings: HeLa S3; outline: as §1
# [24] = Cell cycle arrest in human HeLaS3 cells assessed as accumulation at S phase at 1 uM after 12 hrs by flow cytometry; type: functional, cell-based; settings: HeLa S3; outline: as §1
# [25] = Cell cycle arrest in human HeLaS3 cells assessed as accumulation at sub-G1 phase at 1 uM after 6 hrs by flow cytometry; type: functional, cell-based; settings: HeLa S3; outline: as §1
# [26] = Cell cycle arrest in human HeLaS3 cells assessed as accumulation at S phase at 1 uM after 6 hrs by flow cytometry; type: functional, cell-based; settings: HeLa S3; outline: as §1
# [27] = tested on: HeLa S3; test: Induction of apoptosis in human HeLaS3 cells assessed as appearance of fragmented nuclei at 10 times IC50 after 48 hrs by Hoechst staining; type: functional, cell-based; outline: as §3
# [28] = Cell cycle arrest in human HeLaS3 cells assessed as accumulation at G2/M phase at 5 uM after 6 hrs by flow cytometry; type: functional, cell-based; settings: HeLa S3; outline: as §1
# [29] = tested on: HeLa S3; test: Induction of apoptosis in human HeLaS3 cells assessed as DNA fragmentation after 24 hrs by agarose gel electrophoresis; type: functional, cell-based
# Outline: (§4)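 HeLa S-3 cells exposed for 12–48 h, then pellets lysed in 0.6% sarcosine, 20 mM Tris-HCl pH 7.4, 20 mM EDTA. Lysate treated with RNase A for 2 h at 50 °C, then proteinase K overnight at 50 °C. DNA extracted with phenol/chloroform, run on 2% agarose in TAE at 50 V, stained with ethidium bromide, and visualised under UV.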
# [30] = Cell cycle arrest in human HeLaS3 cells assessed as accumulation at G2/M phase at 1 uM after 24 hrs by flow cytometry; type: functional, cell-based; settings: HeLa S3; outline: as §1
# [31] = Cell cycle arrest in human HeLaS3 cells assessed as accumulation at G1 phase at 1 uM after 24 hrs by flow cytometry; type: functional, cell-based; settings: HeLa S3; outline: as §1
# [32] = tested on: HeLa S3; test: Induction of apoptosis in human HeLaS3 cells assessed as DNA fragmentation after 48 hrs by agarose gel electrophoresis; type: functional, cell-based; outline: as §4
smiles,measurement,setting,value
CC(C)CNc1cc2c(cn1)[nH]c1ccccc12,IC50,"[1]; Homo sapiens, HeLa S3",13 µM
Oc1cccc(CNc2cc3c(cn2)[nH]c2ccccc23)c1,Activity,[2],21.3%
same,Activity,[3],27.3%
same,Activity,[4],15.8%
same,Activity,[5],7.2%
same,Activity,[6],6.8%
same,Activity,[7],31.3%
same,Activity,[8],Active
same,Activity,[9],17.4%
same,Activity,[10],inactive
same,Activity,[11],14.1%
same,Activity,[12],36.2%
same,Activity,[13],7.5%
same,Activity,[14],Active
same,Activity,[15],9.5%
same,Activity,[16],3.5%
same,Activity,[17],53.3%
same,Activity,[18],Active
same,Activity,[19],5.9%
same,Activity,[20],48.8%
same,Activity,[21],76.7%
same,Activity,[22],36.3%
same,Activity,[23],8.9%
same,Activity,[24],10.7%
same,Activity,[25],8.2%
same,Activity,[26],20%
same,Activity,[27],Active
same,Activity,[28],52.9%
same,Activity,[29],Active
same,Activity,[30],17.1%
same,IC50,"[1]; Homo sapiens, HeLa S3",0.92 µM
same,Activity,[31],58.5%
C[n+]1cc2[nH]c3ccccc3c2cc1NCc1ccccc1 [listing 1 of 4 here],IC50,[1]; hela s3,99 µM
CC(C)(C)OC(=O)NCCOc1cccc(CNc2cc3c(cn2)[nH]c2ccccc23)c1,IC50,"[1]; Homo sapiens, HeLa S3",16 µM
c1ccc(CCCNc2cc3c(cn2)[nH]c2ccccc23)cc1,IC50,"[1]; Homo sapiens, HeLa S3",21 µM
COC(=O)c1cccc(CNc2cc3c(cn2)[nH]c2ccccc23)c1,IC50,"[1]; Homo sapiens, HeLa S3",17 µM
CCNc1cc2c3ccccc3nc-2c[nH]1,IC50,"[1]; Homo sapiens, HeLa S3",19 µM
C[n+]1cc2[nH]c3ccccc3c2cc1NCc1ccccc1 [listing 2 of 4 here],IC50,[1]; hela s3,0.54 µM
C[n+]1cc2[nH]c3ccccc3c2cc1NCc1ccccc1 [listing 3 of 4 here],Activity,[2],6.9%
same,Activity,[3],29.7%
same,Activity,[4],4.4%
same,Activity,[5],6.1%
same,Activity,[6],3.6%
same,Activity,[7],73.5%
same,Activity,[8],Active
same,Activity,[9],13.6%
same,Activity,[10],inactive
same,Activity,[11],13.8%
same,Activity,[12],31.5%
same,Activity,[13],34.6%
same,Activity,[14],Active
same,Activity,[15],10.3%
same,Activity,[16],2.8%
same,Activity,[17],82.3%
same,Activity,[18],Active
same,Activity,[19],3.2%
same,Activity,[20],7.8%
same,Activity,[21],78.5%
same,Activity,[22],46.1%
same,Activity,[23],10%
same,Activity,[24],8.7%
same,Activity,[25],4.7%
same,Activity,[26],21.9%
same,Activity,[27],Active
same,Activity,[28],50.5%
same,Activity,[32],Active
same,Activity,[29],inactive
same,Activity,[30],13.8%
same,Activity,[31],38.4%
c1ccc(CNc2cc3c(cn2)[nH]c2ccccc23)cc1,Activity,[2],8.3%
same,Activity,[3],34%
same,Activity,[4],4.9%
same,Activity,[5],13.8%
same,Activity,[6],3.9%
same,Activity,[7],84.3%
same,Activity,[8],Active
same,Activity,[9],2.6%
same,Activity,[10],inactive
same,Activity,[11],12.2%
same,Activity,[12],31.5%
same,Activity,[13],3.7%
same,Activity,[14],Active
same,Activity,[15],3.7%
same,Activity,[16],3.3%
same,Activity,[17],80.5%
same,Activity,[18],Active
same,Activity,[19],3%
same,Activity,[20],2.9%
same,Activity,[21],68.1%
same,Activity,[22],46.1%
same,Activity,[23],12.5%
same,Activity,[24],9.4%
same,Activity,[25],3.8%
same,Activity,[26],19%
same,Activity,[27],Active
same,Activity,[28],47.3%
same,Activity,[29],Active
same,Activity,[30],92.2%
same,IC50,"[1]; Homo sapiens, HeLa S3",0.12 µM
same,Activity,[31],1.1%
c1ccc(CCNc2cc3c(cn2)[nH]c2ccccc23)cc1,IC50,"[1]; Homo sapiens, HeLa S3",22 µM
C[n+]1cc2[nH]c3ccccc3c2cc1NCc1ccccc1 [listing 4 of 4 here],IC50,[1]; hela s3,9.9 µM
CC(C)(C)OC(=O)NCCOc1ccc(CNc2cc3c(cn2)[nH]c2ccccc23)cc1,IC50,"[1]; Homo sapiens, HeLa S3",42 µM
COC(=O)c1ccc(CNc2cc3c(cn2)[nH]c2ccccc23)cc1,IC50,"[1]; Homo sapiens, HeLa S3",45 µM
CC(C)(C)CNc1cc2c(cn1)[nH]c1ccccc12,IC50,"[1]; Homo sapiens, HeLa S3",17 µM
CNc1cc2c(cn1)[nH]c1ccccc12,IC50,"[1]; Homo sapiens, HeLa S3",101 µM
c1ccc2c(c1)[nH]c1cnccc12 [NORHARMANE],IC50,"[1]; Homo sapiens, HeLa S3",> 100 µM
